# Autophagy HCS – modulators of autophagy; MEF GFP-LC3 puncta imaging; test concentration mostly 10 µM; calls only at 10 µM (by protocol); actives 0.98% (n = 190,000); AID 463193;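 active = percentage of spot-positive cells more than 3 SD above its plate mean, without a fluorescence outlier flag or 80% toxicity; inconclusive = no clear call, values can overlap the other calls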
# Dynein transport – dynein cargo transport inhibition; 3617.4 mouse cells, GR-EGFP nuclear translocation imaging; test concentration mostly 20 µM; stimulated with dexamethasone, 1 µM; stronger effect = lower value; z-score, hits read low; actives 0.47% (n = 220,000); AID 1381;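 active = plate z-score of nuclear minus cytoplasmic receptor signal below a set negative limit, without overly bright fluorescence or cell loss, cut at about -3.5 in these data, passing the limit was not always enough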;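 also: z-score of nuclear minus cytoplasmic ring GR-EGFP intensity difference per well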
#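 Also added – dexamethasone, 1.0 µM final · Buffer or medium – tet-free, stripped-serum medium · Schedule – induction 48 h, compound 1 h, agonist 30 min · Detection – formaldehyde fixation, Hoechst nuclear stain, 10x automated fluorescence imaging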
# Insulin prom inh – TRM-6 insulin promoter activity inhibition. actives 0.9% (n = 130,000). TRM-6 cells (human fetal islet line), insulin promoter-eGFP reporter, imaging; reporter expression induced with tamoxifen. inhibition, % at 2 µM;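 active = inhibition above the mean plus 3 SD, with well images judged a real hit on visual review, cut at about 60% in these data, passing the limit was not always enough; inconclusive = inhibition over the cutoff but images rejected on review; inactive = inhibition not above the cutoff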
# Ins promoter up – MIN6 insulin promoter up-regulation; MIN6 insulin promoter-GFP reporter, high-content imaging; stronger effect = higher value; actives 0.3% (n = 190,000); z-score at 5 µM;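 active = z-score above 3 at 5 µM with at least 500 cells counted in the well; inconclusive = wells under 500 cells, flagged as cytotoxic or low count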
# Dynein confirm – dynein cargo transport inhibition, confirmation. shares compounds with Dynein transport. 3617.4 GR-EGFP nuclear translocation imaging, dexamethasone-induced. calls only at 20 µM. actives 69% (n = 1,000). AID 463116;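 active = inhibition of receptor movement into the nucleus at or above a set limit in both runs, with normal cell brightness and cell count; inconclusive = limit reached in only one run, brightness and count normal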;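 also: dexamethasone at 1 µM final in well for 30 min; nuclear minus cytoplasmic GR-EGFP mean intensity difference in channel 2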
# Numbers stand for hits; 0 = inactive; ? = inconclusive; - = no result shown; + = active, no number. Most compounds without a hit are left out; they make up all but 2% or so of the library.
SMILES,Autophagy HCS,Dynein transport,Insulin prom inh,Ins promoter up,Dynein confirm
CC(C)c1ccc(/C=C/C(=O)n2nnc3ccccc32)cc1,0,-4.5,0,0,+
CCOC(=O)c1c(C)nc2cc(C)cc(C)n12,0,0,0,0,-
COCCCNc1c2c3c(cccc3[nH]c1=O)C(=O)c1ccccc1-2,?,-4.9,-,-,+
Cc1cc(/C=C2\SC(N)=NC2=O)c(C)n1-c1ccc(F)cc1,0,0,-,0,-
CCOC(=O)c1ccc(N=c2sc(C(=O)OC)cc(=O)n2Cc2ccco2)cc1,0,-6.3,-,0,+
CCOC(=O)CSC1=NC(=O)/C(=C/c2ccc(Br)cc2)S1,0,-4.3,0,0,+
Cc1ccc2c(c1)/C(=N/OS(=O)(=O)c1ccccc1)CCS2,0,0,0,-,-
S=C(NCCc1ccccc1)NC1CC2CCC(C1)N2Cc1ccccc1 (stereo not drawn),0,0,0,-,-
O=C(CN1CCCc2ccccc21)NC(=O)NC1CCCCC1,0,0,0,0,0
C=CCS(=O)(=O)c1nc2ccccc2s1,0,-5.4,0,0,0
Cc1nc(N)c(CC(Br)CBr)c(Cl)n1 (stereo not drawn),-,0,-,0,-
CCN(CC)S(=O)(=O)c1ccc2c(c1)N(CC(=O)Nc1cccnc1Cl)C(=O)CO2,0,0,0,0,-
CS(=O)(=O)c1sc(C#N)c2c1C(=O)CC(c1ccccc1)C2 (stereo not drawn),-,-3.8,-,0,?
c1ccc2c(c1)Nc1cc3ccccc3cc1S2,-,0,-,-,-
O=C(/C=C/c1cc(Br)ccc1O)c1ccco1,-,-4.7,-,?,0
COCCNC(=O)C(c1cccs1)N(C(=O)Cn1nnc2ccccc21)c1ccccc1 (stereo not drawn),0,0,0,0,-
CCOC(=O)C1=NN(C(C)=O)C2C(=O)N(CC)C(=O)C12 (stereo not drawn),-,0,-,0,-
CC1=CC(=O)C=C(C)C1=NOS(=O)(=O)c1ccccc1,0,-5,0,0,+
O=C(CCl)N1CCN2C(=O)c3ccccc3C12c1ccc(Cl)cc1 (stereo not drawn),0,-4.6,0,0,+
Nc1c(C(=O)c2ccc(Cl)cc2)sc2nsc(SCCN3CCOCC3)c12,-,0,-,-,0
CCOC(=O)c1c(NC(=O)CSc2nnc(-c3cccnc3)o2)sc2c1CCC2,0,0,0,0,-
COC(=O)[C@H](CCSC)NC(=O)Nc1cc(C)ccc1C,0,0,0,-,-
O=C(NC1CCCC1)C(c1ccc(F)cc1)N(Cc1ccc(F)cc1)C(=O)CCl (stereo not drawn),0,-4.4,0,0,+
COc1ccc(-n2c(SCC(=O)Nc3sc4c(c3C#N)CCCC4)nnc2-c2ccccc2OC)cc1,0,0,0,0,-
CCOC(=O)c1nc(S(C)(=O)=O)ncc1Cl,0,-5.1,-,0,0
SMILES,Autophagy HCS,Dynein transport,Insulin prom inh,Ins promoter up,Dynein confirm
CC1=CC(=O)C(C(C)C)=C/C1=N/OS(=O)(=O)c1ccccc1,-,-4.2,-,?,0
CC(C)(C)OC(=O)N[C@@H](Cc1ccccc1)c1nnc(SCC(N)=O)o1,-,0,-,0,-
O=C(CCl)c1ccc2c(c1)CCN2C(=O)C1CCCCC1,0,-5.7,0,0,+
O=C(NCc1ccco1)c1cc([N+](=O)[O-])ccc1Cl,0,0,-,0,-
O=S(=O)(CCSc1nc2ccccc2s1)c1nc2ccccc2s1,0,0,0,0,-
Cc1ccc(-c2nn(-c3ccccc3)cc2CO)o1,0,-3.7,0,-,0
CCOC(=O)N1CCc2c(sc(NC(=O)CN3CCN(C)CC3)c2C(=O)Nc2ccccc2)C1,0,0,0,0,-
Clc1ccc(-c2ccccc2)nn1,-,0,-,0,-
C=CCn1c(Sc2ncc([N+](=O)[O-])s2)n[nH]c1=O,-,-5.7,-,0,+
CCOC(=O)C(=Cc1ccc(-n2cncn2)cc1)C(=O)OCC,0,-6.8,-,0,+
COc1ccccc1-c1nnc(Nc2nc3c(OC)cccc3s2)o1,0,0,0,-,-
CCn1c(C)c(CS(=O)(=O)c2ccccc2)[nH]c1=O,0,-5.6,-,0,+
CCOc1ccc(N2C(=O)CC(Sc3n[nH]c(-c4ccccc4)n3)C2=O)cc1 (stereo not drawn),0,-5.2,-,0,0
Nc1nc(CCl)nc(Nc2ccc3ccccc3c2)n1,-,-4.3,-,0,+
Cc1ccc(NCC(O)C(O)C(O)CO)cc1C (stereo not drawn),0,0,0,0,-
CN1C(=O)C(O)(CC(=O)/C=C\c2ccc3c(c2)OCO3)c2ccccc21 (stereo not drawn),0,-4.6,-,0,+
CN(CCC#N)C(=O)COC(=O)c1ccccc1C(=O)c1ccc(Cl)c([N+](=O)[O-])c1,0,0,0,0,-
Cc1ccc(C)n1-c1ccc(-c2ccnc(N)n2)cc1,0,0,-,0,-
COc1cc(/C=C(/C(=O)c2cccs2)c2nc3ccccc3[nH]2)cc(OC)c1O,+,-4.6,0,-,+
CCn1c(=NC(=O)C2COc3ccccc3O2)sc2c(OC)ccc(OC)c21 (stereo not drawn),-,0,-,0,-
N#CC(C#N)=C1C=CC=CN1/C(=C\c1ccco1)C(=O)c1ccccc1,0,-3.8,-,0,+
Cc1nn(-c2ccccc2)c(Cl)c1/C=N/NC(N)=O,-,0,-,0,-
N#CC(c1ccccc1)c1ccc2c(C(F)(F)F)cc(C(F)(F)F)nc2n1 (stereo not drawn),0,0,0,0,-
NC(=O)N/N=C/c1c(Sc2nnnn2-c2ccccc2)nc2ccccn2c1=O,-,-5.3,-,0,0
CN1CCN(C(=O)c2cnn3c2NC(c2ccccc2)CC3C(F)(F)F)CC1 (stereo not drawn),0,0,-,0,-
SMILES,Autophagy HCS,Dynein transport,Insulin prom inh,Ins promoter up,Dynein confirm
COc1ccc(/C=C/C(=O)NC(CCSC)C(=O)O)cc1 (stereo not drawn),0,0,0,0,-
Cc1ccc(-n2nnnc2CCl)cc1,0,-6.1,-,0,+
N#CC1(NC(=O)CN2CCN(S(=O)(=O)c3ccccc3F)CC2)CCCC1,-,0,-,0,-
N#CC(C#N)=C1C=CC=CN1/C(=C\c1ccco1)C(=O)c1ccc(Br)cc1,0,-4.8,0,?,+
COc1ccc(C2CN=NC2C(=O)c2ccccc2)cc1 (stereo not drawn),-,0,-,0,-
C=C(C)CNC(=S)Nc1cccc(S(=O)(=O)NC2=NCCC2)c1,0,0,-,0,-
CC(C)N(C(=O)COC(=O)c1ccccc1C(=O)c1ccc(Cl)c([N+](=O)[O-])c1)C(C)C,0,-3.6,-,0,0
CNC(=S)NCCc1cc2c(OC)ccc(OC)c2[nH]c1=O,0,0,0,0,-
Cc1cc(Sc2nc(N)ncc2[N+](=O)[O-])ncn1,0,-5,-,0,+
COc1cc(N2C(=O)C=CC2=O)c(OC)cc1Cl,-,-5.1,-,0,+
COc1ccccc1-c1cc(C(F)(F)F)nc(S(=O)(=O)CCCC(=O)N2CCCCC2C)n1 (stereo not drawn),0,-5.8,0,0,?
CCCC(=O)c1c(NCCO)cc(C)oc1=O,0,0,0,-,-
CCOC(=O)c1cnc2c(F)ccc(F)c2c1Sc1ccccc1,-,-4,-,0,+

# Source: PubChem (several laboratories)
